Autophagy mod – autophagy modulators in MEF cells, primary screen, imaging, high-content, MEF GFP-LC3. MEF GFP-LC3 puncta imaging; test concentration mostly 10 µM. calls only at 10 µM (by protocol). hit rate 0.98% among 190,000. AID 463193, 2010;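 active = percentage of spot-positive cells more than 3 SD above its plate mean, without a fluorescence outlier flag or 80% toxicity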;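 also: spot-positive cell cutoff set from DMSO-treated cells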
MT stabilizer – microtubule stabilizers in HeLa cells, primary screen, imaging, high-content imaging. hit rate 0.83% among 200,000. AID 2205, 2009. % tubulin-high responders, % at 10 µM. HeLa tubulin immunostaining HCS, 24 h; share of cells brighter than vehicle mean+2SD;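 active = plate Z-score above 3 for both tubulin-high and condensed-nucleus cell shares, with cell loss under 80%, at 10 µM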;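 also: anti alpha tubulin signal scored within the nucleus-defined area of each cell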
CHOP inh – inhibitors of CHOP promoter induction, primary screen, cell-based, unfolded protein response, luciferase reporter; CHO-K1 CHOP-promoter luciferase, tunicamycin-induced, 15-18 h; inhibition, % at 10 µM; hit rate 3.8% among 220,000; AID 2732, 2010;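 active = compounds that reduced the stress-induced luciferase reporter signal by more than about 70% of percent inhibition, limit read from the data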;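 also: 0% = tunicamycin plus vehicle and 100% = wells without tunicamycin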
Dynein cargo inh – inhibitors of GR-EGFP nuclear translocation, primary screen, dynein cargo transport inhibitor project, imaging, high-content, 3617.4 mouse cells; z-score, hits read low; test concentration mostly 20 µM; stimulated with dexamethasone, 1 µM; active compounds read low; hit rate 0.47% among 220,000;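 active = plate z-score of nuclear minus cytoplasmic receptor signal below a set negative limit, without overly bright fluorescence or cell loss, cut at about -3.5 in these data, passing the limit was not always enough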;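 also: z-score of nuclear minus cytoplasmic ring GR-EGFP intensity difference per well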
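Buffer or medium: tet-free, stripped-serum medium; Also added: dexamethasone, 1.0 µM final; Technique: high-content fluorescence imaging after fixation; Times: 48 h induction, 1 h compound, 30 min dex at 37 °C; Read-out: per-cell GR-EGFP intensity, nucleus versus surrounding cytoplasmic ring, well-averaged.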
b-catenin transl – modulators of beta-catenin nuclear translocation, primary screen, imaging, HeLa cells, immunofluorescence, high-content; hit rate 0.3% among 190,000; nuclear translocation activity, % at 5 µM;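 active = nuclear translocation activity above 50% at 5 µM, with a well cell count of 50 or more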;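 also: per-cell ratio of nuclear to cytoplasmic median beta-catenin stain intensity; plate controls were DMSO negative control for no effect and GSK-3 inhibitor IX positive control for full effect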
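Signal – beta-catenin immunofluorescence imaging with DAPI · Test system – human HeLa cell line · Dosing – 5 µM primary single dose, 0.1% DMSO, 0.02–20 µM confirmation series · Measure – % activation, nuclear-to-cytoplasmic median beta-catenin signal ratio per cell · Incubation – 24 h compound exposure at 37°C, 5% CO2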
L major viab – Leishmania major promastigote growth inhibition, primary screen. Leishmania major promastigotes, resazurin fluorescence viability. inhibition, % at 10 µM. hit rate 9% among 200,000; in the data active = inhibition above about 50%;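 also: promastigotes grown with compound for 44 hours at 28 °C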
* = called active by the depositor. Compounds with a hit are over-represented: about 12% of the library has one in this group of screens.

Results for CC(OC(=O)c1ccc2c(=O)n3c(nc2c1)CCCCC3)C(=O)Nc1ccc(F)cc1Cl (centres undefined) ?
Autophagy mod: inactive; MT stabilizer: 3; CHOP inh: 65; Dynein cargo inh: 0.61; L major viab: 56*

Results for O=C(NCC1OCCc2ccccc21)c1cc(COc2c(F)cccc2F)on1 (centres undefined) ?
Autophagy mod: inactive; MT stabilizer: 3; CHOP inh: -16; Dynein cargo inh: 0.61; b-catenin transl: 0; L major viab: 2

What do the screens show for `CCCCn1c(=O)[nH]c(=O)c2c1nc(-c1ccc(C)c([N+](=O)[O-])c1)n2CC`?
Autophagy mod: inactive; MT stabilizer: 2; CHOP inh: 21; Dynein cargo inh: 0.56; b-catenin transl: -1; L major viab: 99*

Results for O=C(COC(=O)c1cc(-c2cccs2)nc2ccccc12)NCc1ccco1 ?
Autophagy mod: inactive; MT stabilizer: 2; CHOP inh: 32; Dynein cargo inh: -3.2; b-catenin transl: -5; L major viab: -6

What do the screens show for `CCCCN(CC)CCNC(=O)c1cc2c(=O)n(C)c3ccccc3c2n1C`?
Autophagy mod: inactive; MT stabilizer: 9; CHOP inh: 21; Dynein cargo inh: 0.08; b-catenin transl: -6; L major viab: 77*

How did Cc1cc(Cl)ccc1OCC(=O)N1CCCN(C(=O)COc2ccc(Cl)cc2C)CC1 do in these assays?
Autophagy mod: inactive; MT stabilizer: 2; CHOP inh: 26; Dynein cargo inh: 0.17; b-catenin transl: 0; L major viab: 92*

What do the screens show for `CC(C)(C)c1ccc(CSc2nnc(-c3ccccn3)n2Cc2ccco2)cc1`?
Autophagy mod: inactive; MT stabilizer: 1; CHOP inh: 94*; Dynein cargo inh: -1.3; b-catenin transl: -1; L major viab: 35

What do the screens show for `COc1ccc(NS(=O)(=O)c2cccc(N/C(=N\S(=O)(=O)c3ccccc3)c3ccc(F)cc3)c2)cc1`?
Autophagy mod: inactive; MT stabilizer: 4; CHOP inh: 38; Dynein cargo inh: 0.64; L major viab: 76*

Results for CSc1nc(NC(C)(C)C)nc(Oc2ccc(=O)n(C)n2)n1 ?
Autophagy mod: inactive; MT stabilizer: 3; CHOP inh: -6; Dynein cargo inh: 0.8; b-catenin transl: -2; L major viab: -6

What do the screens show for `Cc1ccc(-n2cccn2)c(CN2CCCC(C(=O)c3sccc3C)C2)c1` (centres undefined)?
Autophagy mod: inactive; MT stabilizer: 2; CHOP inh: -5; Dynein cargo inh: -0.48; b-catenin transl: -4; L major viab: 87*

Results for Brc1cccc(OCCOCCn2ccnc2)c1 ?
Autophagy mod: inactive; MT stabilizer: 1; CHOP inh: 22; Dynein cargo inh: -0.41; b-catenin transl: -3; L major viab: 99*

Results for COc1ccc(NC(=O)CSc2nnc(C3CCCCC3)n2-c2ccccc2)cc1 ?
Autophagy mod: inactive; MT stabilizer: 4; CHOP inh: 49; Dynein cargo inh: 0.27; b-catenin transl: 1; L major viab: 70*

What do the screens show for `Nc1nnc(Cc2ccc(Cl)c(Cl)c2)s1`?
Autophagy mod: inactive; MT stabilizer: 3; CHOP inh: -7; Dynein cargo inh: -0.082; L major viab: -6

What do the screens show for `COc1cc(NC(=O)COC(=O)CSc2cc(C)ccc2C)c(C)cc1[N+](=O)[O-]`?
Autophagy mod: inactive; MT stabilizer: 4; CHOP inh: 24; Dynein cargo inh: 1.2; b-catenin transl: 0; L major viab: -3

Results for COc1cc(/C=N/NC(=O)COc2c(C)cc([N+](=O)[O-])cc2C)ccc1OC(=O)c1ccccc1 ?
Autophagy mod: inactive; MT stabilizer: 4; CHOP inh: 49; Dynein cargo inh: -0.15; b-catenin transl: 2; L major viab: 99*

How did Cc1c(-c2ccncc2)oc2ccc(Br)cc2c1=O do in these assays?
Autophagy mod: inactive; MT stabilizer: 5; CHOP inh: 12; Dynein cargo inh: 0.13; b-catenin transl: -4; L major viab: 6

How did COc1ccc(-c2csc(N3CCC(c4ccccc4)CC3)n2)cc1 do in these assays?
Autophagy mod: inactive; MT stabilizer: 1; CHOP inh: -2; Dynein cargo inh: -0.71; b-catenin transl: -2; L major viab: -4

What do the screens show for `Cc1ccsc1CNC(=O)c1c(-c2ccccc2)noc1C`?
CHOP inh: -4; Dynein cargo inh: -0.75; b-catenin transl: 0

How did c1ccc(N2CCN(c3ncccn3)CC2)cc1 do in these assays?
Autophagy mod: inactive; MT stabilizer: 2; CHOP inh: -6; Dynein cargo inh: 0.18; b-catenin transl: -1; L major viab: -4

What do the screens show for `CSc1cccc(NC(=O)C(C)Sc2ccc(C)cc2)c1` (centres undefined)?
Autophagy mod: inactive; MT stabilizer: 2; CHOP inh: 78*; Dynein cargo inh: -0.56; b-catenin transl: -4; L major viab: -6

What do the screens show for `O=C(Cc1ccccc1)c1nnc(-c2ccccc2)o1`?
Autophagy mod: inactive; MT stabilizer: 2; CHOP inh: 10; Dynein cargo inh: -0.75; b-catenin transl: -2; L major viab: -3

How did CCNS(=O)(=O)c1ccc2c3c(cccc13)C(=O)N2 do in these assays?
Autophagy mod: inactive; MT stabilizer: 1; CHOP inh: 23; Dynein cargo inh: 0.64; L major viab: 4

What do the screens show for `CCOC(=O)C1CCCN(C(=O)Nc2c(-c3ccccc3)noc2C)C1` (centres undefined)?
CHOP inh: 1; Dynein cargo inh: 0.3; b-catenin transl: -1

Results for CN(c1ccccc1)c1nc(-n2ccnc2)nc(-n2ccnc2)n1 ?
Autophagy mod: inactive; MT stabilizer: 1; CHOP inh: 4; Dynein cargo inh: -0.43; L major viab: 6

What do the screens show for `Cc1c(Cl)cccc1NC(=S)NCCc1ccc(C(F)(F)F)cc1`?
Autophagy mod: inactive; MT stabilizer: 4; CHOP inh: -9; Dynein cargo inh: 0.036; b-catenin transl: 0; L major viab: 31

What do the screens show for `Cc1cc(C(=O)COC(=O)c2ccc[nH]c2=O)c(C)n1-c1ccccc1`?
Autophagy mod: inactive; MT stabilizer: 3; CHOP inh: 70*; Dynein cargo inh: 1.8; b-catenin transl: 1; L major viab: 71*

How did Cn1c(=O)c2c(n(Cc3ccccc3)c1=O)NC(=O)C2CC(=O)NCc1cccc(Cl)c1 (centres undefined) do in these assays?
Autophagy mod: inactive; MT stabilizer: 3; CHOP inh: 2; Dynein cargo inh: 0.31; b-catenin transl: 2; L major viab: -4
